Hits are enriched below; roughly 4.6% of the tested compounds scored in any of these assays.
OX1R antag-1 – antagonists of human orexin 1 receptor (OX1R). O43613. OX1R-expressing cells, FRET antagonist read-out. hit rate 1.8% among 330,000. inhibition, % at 6.6 µM; in the data active = inhibition mostly above about 38%, no sharp cut-off; inactive = mostly below about 40%;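 note: 0% = agonist challenge alone and 100% = reference antagonist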
Target sequence (O43613 whole entry, looked up): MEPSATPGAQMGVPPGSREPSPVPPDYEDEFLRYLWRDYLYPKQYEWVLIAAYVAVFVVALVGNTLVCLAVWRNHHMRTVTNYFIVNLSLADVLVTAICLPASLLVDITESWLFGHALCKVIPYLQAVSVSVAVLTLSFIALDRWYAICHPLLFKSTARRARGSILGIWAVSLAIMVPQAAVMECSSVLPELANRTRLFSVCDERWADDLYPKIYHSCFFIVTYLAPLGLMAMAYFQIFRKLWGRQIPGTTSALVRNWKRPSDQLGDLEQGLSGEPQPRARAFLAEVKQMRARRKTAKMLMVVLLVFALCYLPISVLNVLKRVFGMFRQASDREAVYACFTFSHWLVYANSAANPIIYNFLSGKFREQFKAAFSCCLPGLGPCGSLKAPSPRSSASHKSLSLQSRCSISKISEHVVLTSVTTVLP
GPR7 antagonist – blocks human GPR7 receptor signaling; P48145; GPR7-expressing cells, fluorescence antagonist assay; inhibition, % at 4.4 µM; hit rate 1.1% among 290,000; in the data active = inhibition above about 16%, passing the limit was not always enough;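 note: cells stimulated with the agonist NPW; 0% = agonist with vehicle and 100% = vehicle without agonist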
TAAR1 antagonist – human TAAR1 antagonism | hit rate 1.5% among 360,000 | AID 624466 | CHO RD-HGA16 TAAR1, Fluo-8 calcium fluorescence, antagonist | inhibition, % at 3 µM;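 active = inhibition above a per-plate cutoff, the mean inhibition of test compounds on that plate plus 3 SD, cut at about 49% in these data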;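 note: 0% = DMSO plus EC80 beta-PEA response and 100% = DMSO alone without agonist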
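Material: CHO RD-HGA16 cells bearing hTAAR1; compound dosing: one-point dosing, 3 µM nominal final; schedule: dye loading 75 min at 37 °C, then 30 min room temperature; measured by: calcium fluorescence with Fluo-8; control set: vehicle and agonist controls; replication: n of 1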
OX1R antag-2 – human HCRTR1 antagonism. hit rate 0.43% among 330,000. O43613. CHO/OX1R cells, Fluo-8 calcium fluorescence, orexin A. AID 434989. inhibition, % at 5 µM;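 active = inhibition above its plate's threshold, mean inhibition of all tested compounds on the plate plus 3 SD, cut at about 37% in these data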;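 note: 0% = orexin A challenge wells and 100% = SB-334867-A antagonist wells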
TAAR1 ag – agonists of human TAAR1 | Q96RJ0 | CHO RD-HGA16 TAAR1, Fluo-8 calcium fluorescence; vehicle wells 0%, saturating PEA agonist 100% | activation, % at 3 µM | hit rate 0.99% among 360,000 | AID 624467;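 active = activation above the mean activation of all test compounds in the run plus 3 SD, cut at about 38% in these data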
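test system = CHO RD-HGA16 cells carrying human TAAR1 plus Gα16 | schedule = 17-24 h seeding, 75 min 37 °C dye, 30 min RT | compound dosing = 3 µM single concentration | control set = DMSO and PEA EC100 | replicates = n 1 | signal = Fluo-8 fluorescence, 5 s baseline then 140 s kinetic read | measure = percent activation vs PEA EC100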
CHO parental Ca – signal in parental CHO cells, OX1R antagonist counter-screen | inhibition, % at 5.6 µM | hit rate 0.63% among 330,000 | parental CHO-K1, ATP-induced calcium, Fluo-8 fluorescence | AID 463079;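 active = inhibition above that plate's mean sample inhibition plus 3 SD, cut at about 26% in these data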;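 note: 0% = ATP-challenged DMSO wells and 100% = DMSO wells without ATP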
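Assay system – parental CHO cells · Reagent – ATP stimulus · Detection – intracellular calcium via Fluo-8 no-wash fluorescent dye · Evaluation – percent inhibition of ATP-evoked calcium rise, normalized to controls · Controls – ATP wells versus no-ATP DMSO wells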
TAAR1 ag confirm – human TAAR1 agonism, confirmed | activation, % at 3 µM | shares compounds with TAAR1 ag | CHO RD-HGA16 TAAR1, Fluo-8 calcium fluorescence; scaled: DMSO 0%, maximal phenethylamine 100% | hit rate 82% among 2,400;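 active = activation above a cutoff set at the run's mean compound activation plus 3 SD, cut at about 39% in these data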
Ga16 ag counter – nonselective agonism, TAAR1 counter-screen | shares compounds with TAAR1 ag | CHO-Ga16 parental, Fluo-8 calcium fluorescence; normalized to maximal ATP response, DMSO zero | activation, % at 3 µM | hit rate 50% among 2,400 | AID 651787;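 active = activation above the run cutoff, the mean activation over all tested wells plus 3 SD, cut at about 12% in these data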;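 note: 0% = DMSO wells and 100% = maximal ATP response on the peak over basal ratio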
TAAR1 desens – counter-screen for human TAAR1 agonists: agonists that desensitize TAAR1. inhibition, % at 3 µM. AID 651951. hit rate 46% among 2,400. CHO RD-HGA16 hTAAR1, Fluo-8 calcium, beta-PEA response inhibition. shares compounds with TAAR1 ag;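 active = inhibition above the run cutoff, the mean inhibition of all test compounds plus 3 SD, cut at about 49% in these data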;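 note: beta-PEA stimulus applied at its EC80; loss of beta-PEA calcium signal after compound pretreatment read as receptor desensitization; 0% = DMSO with beta-PEA at EC80 and 100% = DMSO alone without agonist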
Ga16 antag count – counter-screen for TAAR1 agonists: nonselective Ga16 antagonists; shares compounds with TAAR1 ag; CHO-Ga16 ATP-induced calcium, Fluo-8 fluorescence; inhibition, % at 3 µM; hit rate 39% among 2,400;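 active = inhibition above the plate's mean compound inhibition plus 3 SD, computed per plate, cut at about 22% in these data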;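 note: 0% = EC80 ATP with DMSO and 100% = DMSO wells without ATP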
* = called active by the depositor; . = no result given.

SMILES	OX1R antag-1	GPR7 antagonist	TAAR1 antagonist	OX1R antag-2	TAAR1 ag	CHO parental Ca	TAAR1 ag confirm	Ga16 ag counter	TAAR1 desens	Ga16 antag count
S=C(Nc1cccc(Cl)c1Cl)N1CCCC1	.	7	-15	.	-1	.	.	.	.	.
Cc1c(C(=O)N2CCOCC2)sc2nc(-c3ccccc3)cn12	16	-7	-3	-13	10	-3	.	.	.	.
O=C(Oc1ccc(Br)cc1C(=S)N1CCCC1)c1ccccc1F	18	-2	57*	-12	94*	-15	-3	3	8	7
Cn1c(=O)c2ccccc2n(C)c1=O	.	.	-13	.	1	.	.	.	.	.
CCC(=O)N(CC)c1nc(-c2cc(OC)ccc2OC)cs1	15	-16	43	-27	50*	-18	45*	35*	39	26*
O=C(COc1ccc2c(c1)OCO2)Nc1ccccc1F	8	-1	-1	-3	0	-10	.	.	.	.
COC(=O)[C@]12C[C@H](CC(=O)NCCC(C)C)C(=O)N(CCC3=CCCCC3)C1=C[C@H](C(C)(C)C)O[C@@H]2C	.	.	-77	.	-2	.	.	.	.	.
CN1CCCCC(NC(=O)c2ccc(C#N)cc2)C1=O (centres undefined)	.	.	4	.	0	.	.	.	.	.
O=C(NCCc1cccs1)C1CC(c2cccc(F)c2)=NO1 (centres undefined)	19	.	85*	-12	59*	3	73*	5	94*	4
Cc1cc(C2=NNC(=NCCc3ccccc3)SC2)c(C)n1-c1c(C)n(C)n(-c2ccccc2)c1=O	0	5	21	-26	70*	-3	93*	2	62*	2
Cc1ccc(-c2cc(C(=O)NC3CCCC3)no2)cc1	13	-7	13	-20	51*	-5	10	6	7	13
Cc1c(C(=O)NC(=S)NCC(C)C)oc2ccccc12	12	-7	-14	-9	1	-9	.	.	.	.
COC(=O)c1cc(NC(=O)c2ccccc2)c(=O)oc1/C=C/Nc1ccc(Oc2ccccc2)cc1	.	-9	68*	.	50*	.	62*	73*	85*	87*
COc1ccc(C(CC(=O)NC(C)c2ccc(-c3ccccc3)cc2)NC(C)=O)cc1 (centres undefined)	11	-1	0	-8	7	-12	.	.	.	.
CC(C(=O)Nc1ccccc1Br)c1ccc([N+](=O)[O-])cc1 (centres undefined)	15	10	3	5	21	-8	.	.	.	.
CCCCOc1cc(NCc2ccccc2)c2ncn(C(C)C)c2c1	24	.	50*	-91	66*	-50	29	24*	25	24*
O=C(Nc1ccc(N2CCN(C(=O)c3ccccc3)CC2)c(Cl)c1)c1ccco1	16	-3	40	-21	14	-13	.	.	.	.
O=C(O)c1ccc(/C=N/Nc2ccc(F)cc2F)cc1	-11	-15	21	-1	88*	9	44*	21*	12	12
CCOC(=O)[C@@H]1[C@H]2COc3cc(OC)ccc3[C@@H]2N2C(=O)N(c3ccc(C(F)(F)F)cc3)C(=O)[C@@]12C	28	6	-18	-15	1	-19	.	.	.	.
Cc1ccccc1Cn1nnc(C(=O)Nc2cccc(C)c2C)c1N	6	11	11	-11	66*	-1	79*	31*	41	15
O=C(NCCc1ccccc1)C1CC(=O)N(CCc2ccccc2)C1 (centres undefined)	8	-9	-6	-17	44*	-13	68*	0	30	8

High-throughput results deposited in PubChem BioAssay by The Scripps Research Institute Molecular Screening Center.
